Laboratory results as given in PubChem BioAssay AID624080 (The Scripps Research Institute Molecular Screening Center, 2012).
Several values for one entry are separate records, joined by “and”; a condition that tells them apart may be missing. Identical values can stand only once. Activity calls are given as the source filed them.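 Rule for the calls: active = compound whose MIC, giving a fourfold drop in bacterial growth, is 10 µM or lower; inactive = the rest.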

Key:
[1] = test system: VIM-2 P. aeruginosa PA641 growth with imipenem, OD590; experiment: imipenem potentiation in VIM-2 P. aeruginosa, late-stage follow-up, clinical strain PA641, imipenem synergy, MIC (AID 624080)
How it was run: (§1)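 Dosing – test compound two-fold series along rows, checkerboard with imipenem · Incubation – ≥18 h at 37 °C, aerobic · Technique – turbidity by absorbance at 590 nm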

[2] = as above; settings: VIM-2 P. aeruginosa PA641 growth with imipenem, OD590; measured here: max imipenem fold potentiation; stronger effect = higher value
How it was run: as §1

Structure (SMILES)	MIC [1]	fold potentiation [2]
O=C(CN1C(=O)/C(=C/c2c(Cl)cccc2Cl)SC1=S)NN1CCCCC1	> 100 µM (inactive)	–
CN1CCN(NC(=O)CN2C(=O)/C(=C/c3c(F)cccc3C(F)(F)F)SC2=S)CC1	> 50 µM (inactive)	–
O=C(CN1C(=O)/C(=C/c2c(Cl)cccc2Cl)SC1=S)NN1CCNCC1	> 50 µM (inactive)	2
CN1CCN(NC(=O)CN2C(=O)/C(=C/c3c(Cl)ccc(C(F)(F)F)c3Cl)SC2=S)CC1	> 50 µM (inactive)	2
CC(C)(C)OC(=O)N1CCN(NC(=O)CN2C(=O)/C(=C/c3c(Cl)cccc3Cl)SC2=S)CC1	> 100 µM (inactive)	–
CN1CCN(NC(=O)CN2C(=O)/C(=C/c3c(Cl)cccc3Cl)SC2=S)CC1	> 100 µM (inactive)	2
O=C(CN1C(=O)/C(=C/c2c(Cl)cccc2Cl)SC1=S)NN1CCN(C(=O)c2ccccc2)CC1	> 50 µM (inactive)	–
CN1CCN(NC(=O)CN2C(=O)/C(=C/c3c(C(F)(F)F)ccc(Cl)c3Cl)SC2=S)CC1	> 50 µM (inactive)	4
CCN(CC)OC(=O)CN1C(=O)/C(=C/c2c(Cl)cccc2Cl)SC1=S	> 100 µM (inactive)	–
CC(=O)N1CCN(NC(=O)CN2C(=O)/C(=C/c3c(Cl)cccc3Cl)SC2=S)CC1	> 50 µM (inactive)	2
CN1CCN(NC(=O)CN2C(=O)/C(=C/c3c(F)cccc3Cl)SC2=S)CC1	> 50 µM (inactive)	–

Now from value to molecule, other results behind:

MIC [1]	Structure (SMILES)	fold potentiation [2]
> 100 µM (inactive)	O=C(O)CN1C(=O)/C(=C/c2c(Cl)cccc2Cl)SC1=S	–
> 50 µM (inactive)	CN1CCN(NC(=O)CN2C(=O)/C(=C/c3c(Cl)ccc(Cl)c3Cl)SC2=S)CC1	4 and 2
> 100 µM (inactive)	O=C(CN1C(=O)/C(=C/c2c(Cl)cccc2Cl)SC1=S)NCc1ccccn1	2
> 50 µM (inactive)	CN1CCN(C(=O)CN2C(=O)/C(=C/c3c(Cl)ccc(Cl)c3Cl)SC2=S)CC1	4
> 50 µM (inactive)	O=C(CN1C(=O)/C(=C/c2c(Cl)cccc2Cl)SC1=S)NN1CCN(Cc2ccccc2)CC1	–
> 50 µM (inactive)	O=C(CN1C(=O)/C(=C/c2c(Cl)ccc(Cl)c2Cl)SC1=S)NN1CCNCC1	2
> 50 µM (inactive)	O=C(CN1C(=O)/C(=C/c2c(Cl)ccc(Cl)c2Cl)SC1=S)NCc1ccccn1	–
> 50 µM (inactive)	O=C(CN1C(=O)/C(=C/c2c(Cl)ccc(Cl)c2Cl)SC1=S)NN1CCCCC1	–
> 50 µM (inactive)	CC(C)(C)OC(=O)N1CCN(NC(=O)CN2C(=O)/C(=C/c3c(Cl)ccc(Cl)c3Cl)SC2=S)CC1	–
